Measurements reported in ChEMBL document CHEMBL1275283, “Synthesis and evaluation of novel stearoyl-CoA desaturase 1 inhibitors: 1'-{6-[5-(pyridin-3-ylmethyl)-1,3,4-oxadiazol-2-yl]pyridazin-3-yl}-3,4-dihydrospiro[chromene-2,4'-piperidine] analogs” (Eur J Med Chem, 2010).
≈ marks a conversion by molar mass, not a printed value. Calls of active or inactive are those of the source. The rule behind the calls is not given here.

Assays:
[1] = AUC (0 to 8 hrs) in C57BL/6J mouse at 20 mg/kg, po; format: ADME, organism-based; design: time < 8 hr, dose 20 mg/kg, route oral; details: plasma
Outline: (§1)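 Oral gavage via intubation tube at 20 mg/kg in propylene glycol/Tween 4:1, n = 3 C57BL/6J mice. Plasma sampled up to 8 h after dosing. Values are arithmetic means of at least two experiments.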

[2] = Aqueous solubility of the compound at acidic JP-1 solution of pH 1.2 by HPLC analysis; format: physicochemical
Outline: (§2)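 Solubility measured in purchased aqueous acidic JP-1 (pH 1.2) or neutral JP-2 (pH 6.8) media. Samples analyzed by HPLC, with UV peak area compared to a calibration standard of 250 µM compound in CH3CN/water 1:1. Means of at least two experiments.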

[3] = Half life in C57BL/6J mouse at 20 mg/kg, po; format: ADME, organism-based; design: dose 20 mg/kg, route oral; details: in vivo; outline: as §1
Stearoyl-CoA desaturase [4] = molecular target: T1, Stearoyl-CoA desaturase (Homo sapiens, UniProt O00767); assay: Inhibition of human SCD1 expressed in HEK293A cells assessed as reduction in conversion of [14C]stearic acid to [14C]oleic acid after 30 mins; format: cell-based, HEK293-A
T1 sequence (O00767 whole entry): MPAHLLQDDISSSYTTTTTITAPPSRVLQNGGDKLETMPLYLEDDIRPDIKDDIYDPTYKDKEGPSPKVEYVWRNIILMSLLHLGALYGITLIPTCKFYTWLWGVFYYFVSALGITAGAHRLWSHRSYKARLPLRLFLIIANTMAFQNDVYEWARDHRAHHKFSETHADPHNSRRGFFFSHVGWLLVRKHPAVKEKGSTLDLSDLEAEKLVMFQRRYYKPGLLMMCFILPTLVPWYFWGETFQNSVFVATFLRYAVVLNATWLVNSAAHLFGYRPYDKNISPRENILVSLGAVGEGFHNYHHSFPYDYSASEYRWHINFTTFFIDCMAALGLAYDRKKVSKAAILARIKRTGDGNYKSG
Outline: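 293A cells stably expressing human SCD1 (G418-selected) grown to confluence in DMEM + 10% FBS. Cells preincubated with compound 30 min, then given 0.1 µCi [14C]stearate for 4 h. Lipids saponified in KOH, separated by AgNO3-TLC, and the [14C]oleate/[14C]stearate ratio used as activity. IC50 derived from this read-out.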

[5] = Tmax in C57BL/6J mouse at 20 mg/kg, po; format: ADME, organism-based; design: dose 20 mg/kg, route oral; details: in vivo; outline: as §1
Acyl-CoA desaturase 1 = molecular target: T2, Acyl-CoA desaturase 1 (Mus musculus, UniProt P13516); assay: Inhibition of SCD1 in mouse microsome assessed as reduction in conversion of [14C]stearic acid to [14C]oleic acid after 30 mins; format: microsomes
T2 sequence (P13516 whole entry): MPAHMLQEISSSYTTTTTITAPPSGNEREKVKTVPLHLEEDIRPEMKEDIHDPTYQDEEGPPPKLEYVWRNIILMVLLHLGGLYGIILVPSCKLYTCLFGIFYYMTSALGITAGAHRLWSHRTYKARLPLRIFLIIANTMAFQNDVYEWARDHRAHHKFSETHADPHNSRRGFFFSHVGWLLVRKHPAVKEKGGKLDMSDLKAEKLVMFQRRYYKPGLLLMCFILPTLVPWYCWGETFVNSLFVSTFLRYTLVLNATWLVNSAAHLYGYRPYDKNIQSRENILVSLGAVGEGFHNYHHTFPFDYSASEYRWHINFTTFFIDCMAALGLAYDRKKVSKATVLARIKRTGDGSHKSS

Stearoyl-CoA desaturase [6] = molecular target: T1, Stearoyl-CoA desaturase; assay: Inhibition of SCD1 in HEK293A cell microsomes assessed as reduction in conversion of [14C]stearic acid to [14C]oleic acid after 30 mins; design: species or system HEK293-A, Microsome
Mus musculus [7] = assay: Inhibition of liver SCD1 activity in po dosed db/db mouse assessed as reduction in conversion of [14C]stearic acid to [14C]oleic acid; format: functional; details: read-out: ID50 (the source's name)
Outline: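 Seven-week-old male db/db mice dosed by oral gavage 2 h before i.p. [14C]stearate (100 µCi/kg in saline with 2% BSA). Livers harvested 1 h later and homogenized in cold PBS. Saponified homogenate analyzed by AgNO3-TLC for the [14C]oleate/[14C]stearate ratio. ID50 is the dose giving 50% inhibition.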

[8] = Cmax in C57BL/6J mouse at 20 mg/kg, po up to 8 hrs; format: ADME, organism-based; design: dose 20 mg/kg, route oral; details: in vivo; outline: as §1
[9] = Aqueous solubility of the compound at neutral JP-2 solution of pH 6.8 by HPLC analysis; format: physicochemical; outline: as §2
Cytochrome P450 1A2 = molecular target: T3, Cytochrome P450 1A2 (Homo sapiens, UniProt P05177); assay: Inhibition of CYP1A2; format: ADME
T3 sequence (P05177 whole entry): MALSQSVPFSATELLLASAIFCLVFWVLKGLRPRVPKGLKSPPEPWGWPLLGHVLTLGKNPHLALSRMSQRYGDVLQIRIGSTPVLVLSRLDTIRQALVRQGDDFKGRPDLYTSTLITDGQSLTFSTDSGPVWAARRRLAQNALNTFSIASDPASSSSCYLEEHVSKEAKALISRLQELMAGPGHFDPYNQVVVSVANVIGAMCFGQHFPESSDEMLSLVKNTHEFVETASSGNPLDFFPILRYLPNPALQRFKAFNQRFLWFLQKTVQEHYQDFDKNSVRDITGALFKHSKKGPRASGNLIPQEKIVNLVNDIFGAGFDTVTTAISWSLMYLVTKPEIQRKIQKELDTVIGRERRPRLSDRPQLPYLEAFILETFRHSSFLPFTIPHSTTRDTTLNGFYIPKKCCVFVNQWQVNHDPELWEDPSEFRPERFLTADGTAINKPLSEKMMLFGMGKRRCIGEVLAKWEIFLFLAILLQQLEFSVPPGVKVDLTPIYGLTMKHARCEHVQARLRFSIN

Mus musculus [10] = assay: Inhibition of delta-(9)-desaturase in C57BL/6J mouse assessed as reduction in plasma desaturation index (C18:1/C18:0) at 0.3 mg/kg, po QD for 7 days measured post last dose; format: functional; details: 168 h
Outline: (§3)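 Nine-week-old male C57BL/6J mice on a high-carbohydrate diet (77.8 kcal% carbohydrate) for 7 days. Oral gavage once daily each evening at 0.3, 1, 3 or 10 mg/kg in propylene glycol/Tween 80 (4/1); n = 4. Serum taken the morning after the seventh dose, saponified in methanolic KOH and extracted with hexane. Index is oleate/stearate.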

Mus musculus [11] = assay: Toxicity in C57BL/6J mouse assessed change in organ morphology up to 10 mg/kg, po QD for 7 days measured post last dose by autopsy; format: organism-based; design: dose 10 mg/kg, route oral; details: in vivo, 168 h
Mus musculus [12] = assay: Toxicity in C57BL/6J mouse assessed as abnormalities in skin at 10 mg/kg, po QD for 7 days measured post last dose; format: organism-based; design: dose 10 mg/kg, route oral; details: in vivo, 168 h
Mus musculus [13] = assay: Toxicity in C57BL/6J mouse assessed occurrence of mild eye fissures at 3 to 10 mg/kg, po QD for 7 days measured post last dose; format: organism-based; design: dose 3-10 mg/kg, route oral; details: in vivo, 168 h
Cytochrome P450 2D6 = Cytochrome P450 2D6 (Homo sapiens, UniProt P10635); assay: Inhibition of CYP2D6; format: ADME
Mus musculus [14] = assay: Toxicity in C57BL/6J mouse assessed change in size of […] at 3 to 10 mg/kg, po QD for 7 days measured post last dose; format: organism-based; design: dose 3-10 mg/kg, route oral; details: in vivo, 168 h
[15] = Volume of distribution in C57BL/6J mouse at 5 mg/kg, iv up to 8 hrs; format: ADME, organism-based; design: dose 5 mg/kg, route intravenous; details: in vivo
Outline: (§4)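 Single intravenous tail-vein injection, 5 mg/kg in DMA/Tween80/saline 10:10:80, C57BL/6J mice (n = 2). Plasma collected up to 8 h post-dose. Means of at least two experiments.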

Mus musculus [16] = assay: Toxicity in C57BL/6J mouse assessed change in size of Harderian gland at 3 to 10 mg/kg, po QD for 7 days measured post last dose; format: organism-based; design: dose 3-10 mg/kg, route oral; details: in vivo, 168 h
Mus musculus [17] = assay: Inhibition of delta-(9)-desaturase in po dosed C57BL/6J mouse assessed as reduction in plasma desaturation index (C18:1/C18:0) QD for 7 days measured post last dose; format: functional, organism-based; outline: as §3
Mus musculus [18] = assay: Inhibition of delta-(9)-desaturase in C57BL/6J mouse assessed as reduction in plasma desaturation index (C18:1/C18:0) at 1 mg/kg, po QD for 7 days measured post last dose; format: functional, organism-based; design: dose 1 mg/kg; outline: as §3
[19] = Metabolic stability of the compound in mouse liver microsomes after 30 mins; format: ADME, Microsome; details: read-out: Stability
Outline: (§5)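 Stability reported as % parent remaining after 30 min incubation with murine or human liver microsomes. Means of at least two experiments.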

Mus musculus [20] = assay: Inhibition of delta-(9)-desaturase in C57BL/6J mouse assessed as reduction in plasma desaturation index (C18:1/C18:0) at 10 mg/kg, po QD for 7 days measured post last dose; format: functional; details: 168 h; outline: as §3
Cytochrome P450 3A4 = Cytochrome P450 3A4 (Homo sapiens, UniProt P08684); assay: Inhibition of CYP3A4; format: ADME
[21] = Half life in C57BL/6J mouse at 5 mg/kg, iv; format: ADME, organism-based; design: dose 5 mg/kg, route intravenous; details: in vivo; outline: as §4
[22] = Oral bioavailability in C57BL/6J mouse at 20 mg/kg up to 8 hrs; format: ADME, organism-based; details: in vivo
Outline: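 Bioavailability derived from plasma exposure after oral dosing (20 mg/kg, PG/Tween 4:1 by intubation tube, n = 3) and intravenous tail-vein dosing (5 mg/kg, DMA/Tween80/saline 10:10:80, n = 2) in C57BL/6J mice. Plasma sampled up to 8 h.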

[23] = Metabolic stability of the compound in human liver microsomes after 30 mins; format: ADME, Microsome; details: read-out: Stability; outline: as §5
Cytochrome P450 2C9 = Cytochrome P450 2C9 (Homo sapiens, UniProt P11712); assay: Inhibition of CYP2C9; format: ADME
[24] = Clearance in C57BL/6J mouse at 5 mg/kg, iv up to 8 hrs; format: ADME, organism-based; design: dose 5 mg/kg, route intravenous; details: in vivo; outline: as §4
Cytochrome P450 2C19 = Cytochrome P450 2C19 (Homo sapiens, UniProt P33261); assay: Inhibition of CYP2C19; format: ADME
Sequence of Cytochrome P450 2C19 (P33261 whole entry): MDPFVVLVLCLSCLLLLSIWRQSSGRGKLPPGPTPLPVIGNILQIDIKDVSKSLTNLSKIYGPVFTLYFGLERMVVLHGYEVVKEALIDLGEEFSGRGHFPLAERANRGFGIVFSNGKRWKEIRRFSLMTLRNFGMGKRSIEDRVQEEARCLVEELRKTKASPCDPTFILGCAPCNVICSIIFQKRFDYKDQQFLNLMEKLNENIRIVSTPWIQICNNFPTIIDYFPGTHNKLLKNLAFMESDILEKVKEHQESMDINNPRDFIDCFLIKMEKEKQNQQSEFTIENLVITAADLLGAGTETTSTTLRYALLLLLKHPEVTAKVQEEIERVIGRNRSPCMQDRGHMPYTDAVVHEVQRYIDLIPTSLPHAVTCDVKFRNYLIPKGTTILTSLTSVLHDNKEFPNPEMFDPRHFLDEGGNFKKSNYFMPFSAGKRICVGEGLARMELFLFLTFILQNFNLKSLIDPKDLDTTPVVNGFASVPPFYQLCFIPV

Sequence of Cytochrome P450 2C9 (P11712 whole entry): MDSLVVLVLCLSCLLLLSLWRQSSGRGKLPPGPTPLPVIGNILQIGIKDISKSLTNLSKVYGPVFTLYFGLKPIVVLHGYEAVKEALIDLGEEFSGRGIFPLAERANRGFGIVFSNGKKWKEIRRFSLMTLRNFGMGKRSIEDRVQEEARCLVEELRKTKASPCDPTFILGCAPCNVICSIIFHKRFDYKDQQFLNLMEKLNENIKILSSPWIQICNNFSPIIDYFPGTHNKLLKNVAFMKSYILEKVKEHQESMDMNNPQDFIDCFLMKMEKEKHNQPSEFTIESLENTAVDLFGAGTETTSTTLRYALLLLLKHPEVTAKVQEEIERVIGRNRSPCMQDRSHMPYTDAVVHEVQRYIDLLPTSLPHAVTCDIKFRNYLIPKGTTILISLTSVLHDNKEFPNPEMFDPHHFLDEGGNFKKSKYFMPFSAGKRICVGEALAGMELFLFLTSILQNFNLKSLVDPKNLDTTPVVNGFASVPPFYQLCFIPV
Sequence of Cytochrome P450 2D6 (P10635 whole entry): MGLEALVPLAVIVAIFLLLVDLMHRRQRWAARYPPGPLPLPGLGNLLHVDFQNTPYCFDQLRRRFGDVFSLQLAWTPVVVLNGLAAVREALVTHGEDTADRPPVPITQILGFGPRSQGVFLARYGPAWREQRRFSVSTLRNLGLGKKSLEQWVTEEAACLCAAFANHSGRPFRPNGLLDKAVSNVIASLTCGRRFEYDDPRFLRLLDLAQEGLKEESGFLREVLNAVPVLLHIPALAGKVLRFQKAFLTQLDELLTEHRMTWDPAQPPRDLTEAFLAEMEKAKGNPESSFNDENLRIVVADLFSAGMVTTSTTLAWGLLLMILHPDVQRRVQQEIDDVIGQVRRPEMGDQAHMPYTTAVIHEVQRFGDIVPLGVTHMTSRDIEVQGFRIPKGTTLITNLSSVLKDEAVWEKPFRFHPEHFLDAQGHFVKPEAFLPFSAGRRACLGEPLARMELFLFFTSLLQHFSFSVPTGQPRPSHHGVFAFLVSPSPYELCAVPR
Sequence of Cytochrome P450 3A4 (P08684 whole entry): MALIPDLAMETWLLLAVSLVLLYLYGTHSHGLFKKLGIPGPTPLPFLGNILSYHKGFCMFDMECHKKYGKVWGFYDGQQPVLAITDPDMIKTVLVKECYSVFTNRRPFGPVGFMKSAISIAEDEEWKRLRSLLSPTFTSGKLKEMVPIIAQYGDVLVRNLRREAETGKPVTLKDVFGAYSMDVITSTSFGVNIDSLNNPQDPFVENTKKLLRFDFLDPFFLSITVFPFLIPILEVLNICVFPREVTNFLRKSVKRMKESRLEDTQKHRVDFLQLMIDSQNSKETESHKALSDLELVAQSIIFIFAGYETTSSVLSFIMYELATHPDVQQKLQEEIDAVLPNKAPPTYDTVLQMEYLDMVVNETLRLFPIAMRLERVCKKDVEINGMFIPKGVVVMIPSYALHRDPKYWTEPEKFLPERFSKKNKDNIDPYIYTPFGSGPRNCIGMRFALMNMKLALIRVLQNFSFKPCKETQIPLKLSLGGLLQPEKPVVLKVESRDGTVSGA

Compound | AUC(0-t) at 8 h [1] | solubility [2] | half-life [3] | IC50 (Stearoyl-CoA desaturase [4]) | Tmax [5] | IC50 (Acyl-CoA desaturase 1) | IC50 (Stearoyl-CoA desaturase [6]) | ED50 (Mus musculus [7]) | Cmax [8] | solubility [9] | further results
Cc1cccc2c1CCC1(CCN(c3ccc(-c4nnc(Cc5cccnc5)o4)nn3)CC1)O2 | 2100 ng·h/mL | 91 µM (≈ 41.4 µg/mL) | 36 min | 0.7 nM | 48 min | 0.2 nM | 0.2 nM | 1 mg/kg | 1100 ng/mL | < 0.5 µM | 
O=C(NCCc1cccnc1)c1ccc(N2CCC3(CCc4ccccc4O3)CC2)nn1 |  |  |  | 76 nM |  | 10 nM | 27 nM | 5 mg/kg |  |  | 
c1cncc(Cc2nnc(-c3ccc(N4CCC5(CCc6ccccc6O5)CC4)nn3)o2)c1 | 2400 ng·h/mL | 92 µM (≈ 40.5 µg/mL) | 48 min | 4 nM | 60 min | 2 nM | 1 nM | 2 mg/kg | 1300 ng/mL | 4.2 µM (≈ 1.85 µg/mL) | 
Fc1cccc2c1CCC1(CCN(c3ccc(-c4nnc(Cc5cccnc5)o4)nn3)CC1)O2 | 6800 ng·h/mL | > 100 µM | 60 min | 0.7 nM | 78 min | 2 nM | 0.3 nM | 0.6 mg/kg | 2900 ng/mL | < 0.5 µM | IC50 (Cytochrome P450 1A2): 18000 nM; inhibition in vivo at 0.3 mg/kg (Mus musculus [10]): 32%; Activity (Mus musculus [11]): Non-toxic; Activity (Mus musculus [12]): Non-toxic; Activity (Mus musculus [13]): Toxic; IC50 (Cytochrome P450 2D6): 27000 nM; Activity (Mus musculus [14]): Non-toxic; Vd [15]: 1.3 L/kg; Activity (Mus musculus [16]): Non-toxic; inhibition (Mus musculus [17]): Dose-dependent effect; inhibition (Mus musculus [18]): Active; remaining at 0.5 h [19]: 51%; inhibition in vivo at 10 mg/kg (Mus musculus [20]): 66%; IC50 (Cytochrome P450 3A4): 1600 nM; half-life [21]: 24 min; bioavailability [22]: > 95%; remaining at 0.5 h [23]: 65%; IC50 (Cytochrome P450 2C9): 3000 nM; clearance [24]: 53 mL/min/kg; IC50 (Cytochrome P450 2C19): 14000 nM
Clc1cccc2c1CCC1(CCN(c3ccc(-c4nnc(Cc5cccnc5)o4)nn3)CC1)O2 | 1400 ng·h/mL | > 50 µM | 42 min | 1 nM | 48 min | 0.04 nM | 0.06 nM | 1 mg/kg | 690 ng/mL | < 0.5 µM | 
